In the library only some 3.1% were active in any assay of this set; here they are far more common.
Apaf1 inhib = blocks human Apaf-1 apoptosome activity. O14727. reconstituted apoptosome caspase-3 activity, DEVD-Rh110 fluorescence. inhibition, % at 20 µM. 330,000 tested, 0.71% active; active = inhibition of at least 40% at 20 µM;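 also: plate controls were DMSO wells for no effect and DEVD-CHO caspase inhibitor wells for full effect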
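Assay system – apoptosome proteins · Medium – Hepes buffer, pH 7.5 · Also added – cytochrome c with DEVD-Rh110 · Timing – 30 min compound preincubation, 50 min activation, room temperature · Detection – Rh110 fluorescence, excitation 480 nm, emission 540 nm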
UBC13 polyUb = human UBC13 polyubiquitination inhibition. 330,000 tested, 0.47% active. UBC13 polyubiquitin chain formation, TR-FRET. AID 485273. inhibition, % at 20 µM. P61088; in the data active = inhibition above about 45%, passing the limit was not always enough
Target sequence (P61088 whole entry, looked up): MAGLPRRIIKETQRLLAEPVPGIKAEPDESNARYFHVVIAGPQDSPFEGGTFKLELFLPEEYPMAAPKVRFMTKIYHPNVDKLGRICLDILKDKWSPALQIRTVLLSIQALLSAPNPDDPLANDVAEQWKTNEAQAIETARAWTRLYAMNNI
SENP8 block-1 = blocks the human protease SENP8 | purified SENP8, Z-RLRGG-aminoluciferin cleavage, luminescence | Q96LD8 | AID 2540 | 330,000 tested, 1.2% active | inhibition, % at 10 µM; in the data active = inhibition above about 50%
SENP6 inh = SENP6 protease inhibition; Recombinant SENP6 catalytic domain, aminoluciferin luminescence; inhibition, % at 10 µM; 330,000 tested, 1.8% active;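 active = inhibition above about 50% at the single tested dose, limit read from the data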;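 also: plate controls were DMSO wells with enzyme for no effect and DMSO wells lacking enzyme for full effect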
SENP7 inh = inhibitors of human SENP7 protease; recombinant SENP7, Z-RLRGG-aminoluciferin luminescence, 40 min; 330,000 tested, 1.5% active; AID 434973; inhibition, % at 5 µM;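 active = inhibition above about 50% at the single test dose, limit read from the data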;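 also: plate controls were DMSO with enzyme for no effect and no enzyme buffer wells for full effect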
SENP8 block-2 = SENP8 (human) protease inhibition; inhibition, % at 20 µM; 360,000 tested, 0.64% active; AID 602440; Q96LD8; recombinant SENP8, Nedd8 substrate fluorescence; in the data active = inhibition mostly above about 40%, no sharp cut-off; inactive = mostly below about 27%
SENP8 conf = confirmation of human SENP8 protease inhibitors | inhibition, % at 12.5 µM | 6,200 tested, 40% active | Recombinant SENP8, Z-RLRGG-aminoluciferin luminescence, 60 min | shares compounds with SENP7 inh;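 active = mean inhibition across replicates above about 50%, limit read from the data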
SENP6 confirm = confirmation of human SENP6 protease inhibitors. AID 488915. inhibition, % at 12.5 µM. shares compounds with SENP7 inh. recombinant SENP6, Z-RLRGG-aminoluciferin luminescence. 6,200 tested, 58% active
SENP7 confirm = human SENP7 inhibition, confirmed; shares compounds with SENP7 inh; recombinant SENP7, Z-RLRGG-aminoluciferin luminescence, 40 min; inhibition, % at 12.5 µM; 6,200 tested, 69% active; AID 488917
Casp3 SENP sel = inhibits human caspase-3 in SENP selectivity test. shares compounds with SENP7 inh. purified caspase-3, Z-DEVD-aminoluciferin luminescence, 60 min. inhibition, % at 12.5 µM. 6,200 tested, 60% active. AID 488918;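 active = mean inhibition above about 50%, limit read from the data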;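 also: plate controls were enzyme with DMSO for no effect and wells without caspase-3 for full effect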
Target sequence (P42574 28-227 limits assumed): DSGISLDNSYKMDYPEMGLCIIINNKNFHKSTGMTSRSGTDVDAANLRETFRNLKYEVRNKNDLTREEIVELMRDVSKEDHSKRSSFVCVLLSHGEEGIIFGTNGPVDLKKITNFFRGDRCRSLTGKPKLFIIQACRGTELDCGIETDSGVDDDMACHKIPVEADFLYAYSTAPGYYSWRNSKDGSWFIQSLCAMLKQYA
Luc interf = counter-screen for SENP inhibitors: luminescence interference; shares compounds with SENP7 inh; Pre-incubated SENP8/Z-RLRGG-aminoluciferin, luciferase luminescence interference; inhibition, % at 12.5 µM; 6,200 tested, 39% active;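 active = mean inhibition above about 50% when retested at one dose, limit read from the data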;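 also: plate controls were DMSO wells with completed reaction for no effect and substrate without enzyme for full effect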
The depositor's hits bear a star; . = no result shown.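 The calls were made as follows, unless noted: active = mean inhibition above about 50% in the one-dose retest (limit read from the data); inactive = the rest.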

SMILES	Apaf1 inhib	UBC13 polyUb	SENP8 block-1	SENP6 inh	SENP7 inh	SENP8 block-2	SENP8 conf	SENP6 confirm	SENP7 confirm	Casp3 SENP sel	Luc interf
CCOC(=O)C1(C)CCCN(C(=O)c2cc(F)ccc2C)C1 (stereo not drawn)	.	.	.	.	.	13	.	.	.	.	.
CC1CCc2nc(NC(=O)c3ccco3)sc2C1 (stereo not drawn)	17	-8	79*	87*	80*	2	88*	88*	98*	89*	46
Cc1ccsc1C(=O)N1CCC1(C)C(=O)Nc1ccc2c(c1)OCCO2 (stereo not drawn)	.	.	.	.	.	23	.	.	.	.	.
Cn1c(=NC(=O)c2ccco2)sc2ccccc21	-5	3	46	67*	52*	-387	54*	56*	84*	79*	27
O=C(c1ccc(Cl)c(Cl)c1)N1CCC(=O)N([C@H](COCc2ccc(Cl)cc2)Cc2ccccc2)CC1	.	.	.	.	.	17	.	.	.	.	.
Cc1occc1C(=O)Nc1ccc(Br)cc1F	0	6	14	56*	44	18	18	26	73*	63*	49
O=C(OCc1ccccc1Cl)c1cccnc1Cl	-10	14	20	63*	28	11	32	35	72*	42	36
Cc1cc(C(=O)Nc2cccc(C(=O)O)c2)oc1C	-15	1	92*	92*	98*	19	95*	95*	100*	86*	94*
Cc1c(/C=C/C(=O)c2ccccc2O)cnn1C	-3	2	35	63*	67*	19	16	55*	81*	49	13
CCc1sc(C(=O)Nc2ccc(NC(C)=O)cc2)cc1C	-2	3	-2	-11	3	20	.	.	.	.	.
CSc1ccccc1NC(=O)Nc1ccccc1Cl	3	-11	-5	8	-1	17	.	.	.	.	.
C/C(=N\NC(=O)c1cccnc1)c1ccc(Br)cc1	-6	4	4	-3	6	5	.	.	.	.	.
O=C(O)c1cccc(C(=O)Cc2ccccc2)c1	-4	5	56*	75*	43	29	63*	60*	88*	92*	74*
CC(C)NC(=O)c1cccc2c(-c3ccc(F)c(F)c3)coc12	.	.	.	.	.	11	.	.	.	.	.
COc1cc(Cc2nc3ccccc3n2C(C)c2nc3ccccc3[nH]2)cc(OC)c1 (stereo not drawn)	.	.	.	.	.	11	.	.	.	.	.
COc1cc(CNc2ncnc3c2ncn3[C@H]2CN(Cc3ccncc3)C[C@@H](CO)O2)cc(OC)c1OC	.	.	.	.	.	-13	.	.	.	.	.
Cc1ccc(Nc2cc(=O)n(C)c(=O)[nH]2)cc1C	.	.	.	.	.	4	.	.	.	.	.
COc1ccc(N2c3ccccc3CN(Cc3ccccc3)[C@@H](C)[C@H]2Cc2cccnc2)cc1	.	.	.	.	.	16	.	.	.	.	.
CCC(=O)Nc1ccc(NC(=O)c2cc3ccccc3o2)c(OC)c1	6	2	-6	22	4	-12	.	.	.	.	.
CCOC(=O)CNC(=O)CSc1ncnc2c1cnn2-c1ccc(C)cc1	1	9	39	52*	13	-30	13	15	14	46	8
CC(=O)Nc1cc(-c2ccccc2N(C)C)cn2c(-c3ccc(S(C)(=O)=O)cc3)cnc12	.	.	.	.	.	-444	.	.	.	.	.
CCCNC(=O)C1(C)CCCN(CC(=O)c2ccccc2OC)C1 (stereo not drawn)	.	.	.	.	.	-9	.	.	.	.	.

High-throughput results as filed in PubChem BioAssay.
